Reference: ChEMBL document CHEMBL2396514, “Optimization of novel nipecotic bis(amide) inhibitors of the Rho/MKL1/SRF transcriptional pathway as potential anti-metastasis agents” (Bioorg Med Chem Lett, 2013)
In brackets after ≈: the same amount, converted by molar mass.

Key:
[1] = Kinetic solubility of the compound; type: physicochemical; settings: read-out: Kinetic_solubility
PC-3 [2] = assay: Antimetastatic activity against human PC3 cells at 10 uM after 24 hrs by scratch wound assay; type: functional; settings: PC-3, 24 h
Outline: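 Confluent PC-3 monolayers (5.0×10^5 cells plated, DMEM with 10% FBS) were scratched 24 h after plating. Cells were then exposed to compound at 10 μM, or 0.1% DMSO, in DMEM with 0.5% FBS. Wounds were imaged at 0 h and after 24 h (formalin-fixed, crystal violet-stained). Wound-area closure was quantified and expressed as percent inhibition relative to DMSO control.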

[3] = Cytotoxicity against human PC3 cells at 100 uM by WST1 assay; type: cell-based, PC-3; settings: read-out: INH
Outline: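 Read-out was inhibition of mitochondrial WST-1 reduction in PC-3 cells transiently transfected with an SRE.L luciferase reporter. Compound was tested at 100 μM. Values are the mean of n = 3 independent experiments.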

PC-3 [4] = assay: Antimetastatic activity against human PC3 cells after 24 hrs by scratch wound assay; type: functional, cell-based; settings: PC-3, 24 h
Outline: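 PC-3 cells (5.0×10^5) were grown to confluence in DMEM with 10% FBS and scratched after 24 h. Medium was switched to DMEM with 0.5% FBS containing compound at various concentrations or 0.1% DMSO. Wounds were imaged at 0 h, then fixed (10% formalin) and crystal-violet stained at 24 h. Migration = initial minus 24 h wound area, normalized to DMSO. IC50 was taken from dose-response curves.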

[5] = Cytotoxicity against human SK-MEL-147 cells by WST1 assay; type: cell-based
Outline: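 WST-1 reduction was measured in SK-Mel-147 melanoma cells transiently transfected for the RhoC-SRE.L luciferase reporter assay.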

Mus musculus [6] = assay: Toxicity in mouse assessed as organism survival at 10 to 100 mg/kg/day, ip after 5 days; type: organism-based; parameters: route intraperitoneal; settings: in vivo, 120 h
Outline: (§1)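 5-day tolerability study in mice, doses of 10, 20, 50 and 100 mg/kg/day given intraperitoneally, 3 mice per dose. Animals sacrificed on day 8, then body weight recorded, blood collected, and internal organs dissected, weighed and examined for abnormalities. Behaviour observed and survival tracked over the dosing period.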

Mus musculus [7] = assay: Toxicity in mouse assessed as increase in liver weight at 10 to 100 mg/kg/day, ip administered for 5 days measured on day 8; type: organism-based; parameters: route intraperitoneal; settings: in vivo, 120 h; outline: as §1

For `O=C(Nc1cccc(Cc2ccccc2)c1)C1CCCN(C(=O)c2cc(C(F)(F)F)cc(C(F)(F)F)c2)C1` (centres undefined), the solubility kinetic [1] was 1.89 µg/mL (≈ 3.54 µM) and the inhibition at 10 µM (PC-3 [2]) was < 30%.
`CS(=O)(=O)c1cccc(C(=O)N2CCCC(C(=O)Nc3ccc(Cl)cc3)C2)c1` (centres undefined) gave a cytotoxicity at 100 µM [3] of 2%.
With `O=C(Nc1ccc(Cl)cc1)C1CCCN(C(=O)c2cccc(-c3cccs3)c2)C1` (centres undefined) the IC50 (PC-3 [4]) was […], the solubility kinetic [1] was 1.36 µg/mL (≈ 3.2 µM) and the inhibition at 10 µM (PC-3 [2]) was 70%. The cytotoxicity at 100 µM [3] was 4%.
In the case of `O=C(Nc1cccc(CN2CCCC2)c1)C1CCCN(C(=O)c2cc(C(F)(F)F)cc(C(F)(F)F)c2)C1` (centres undefined), the cytotoxicity at 100 µM [3] is reported as 51%.
`CC(=O)Nc1cccc(C(=O)N2CCCC(C(=O)Nc3ccc(Cl)cc3)C2)c1` (centres undefined) gave a cytotoxicity at 100 µM [3] of 4%.
Work on `Cc1nc(-c2cccc(C(=O)N3CCCC(C(=O)Nc4ccc(Cl)cc4)C3)c2)cs1` (centres undefined) yielded a cytotoxicity at 100 µM [3] of 1%.
With `O=C(Nc1ccc(Cl)cc1)C1CCCN(C(=O)c2cccc(-c3nccs3)c2)C1` (centres undefined) the cytotoxicity at 100 µM [3] was 32%.
For `O=C(CCNC(=O)c1cc(C(F)(F)F)cc(C(F)(F)F)c1)Nc1ccc(Cl)cc1`, the solubility kinetic [1] was 2.21 µg/mL (≈ 5.04 µM) and the inhibition at 10 µM (PC-3 [2]) was < 10%.
Compound `O=C(Nc1ccc(Cl)cc1)C1CCCN(C(=O)c2cc(C(F)(F)F)cc(C(F)(F)F)c2)C1` (centres undefined) has an IC50 (PC-3 [4]) of 17 µM, a solubility kinetic [1] of 4.5 µg/mL (≈ 9.4 µM) and an inhibition at 10 µM (PC-3 [2]) of 22%. The cytotoxicity at 100 µM [3] was 14%.
`Cc1nc(-c2cccc(NC(=O)C3CCCN(C(=O)c4cc(C(F)(F)F)cc(C(F)(F)F)c4)C3)c2)cs1` (centres undefined) showed an inhibition at 10 µM (PC-3 [2]) of 42% and a cytotoxicity at 100 µM [3] of 1%.
In the case of `C[C@@H](N)[C@H]1CC[C@H](C(=O)Nc2ccncc2)CC1` [Y-27632], the IC50 (PC-3 [4]) is reported as 28 µM.
Work on `O=C(Nc1ccc(Cl)cc1)C1CCCN(C(=O)c2ccc(-c3ccco3)cc2)C1` (centres undefined) yielded a cytotoxicity at 100 µM [3] of 6%.
For `O=C(Nc1ccc(Cl)nc1)C1CCCN(C(=O)c2cc(C(F)(F)F)cc(C(F)(F)F)c2)C1` (centres undefined), the cytotoxicity at 100 µM [3] was 25%.
`O=C(Nc1cccc(-c2cnco2)c1)C1CCCN(C(=O)c2cc(C(F)(F)F)cc(C(F)(F)F)c2)C1` (centres undefined) gave a cytotoxicity at 100 µM [3] of 9%.
For `O=C(Nc1cccc(OCCc2ccccn2)c1)C1CCCN(C(=O)c2cc(C(F)(F)F)cc(C(F)(F)F)c2)C1` (centres undefined), the inhibition at 10 µM (PC-3 [2]) was < 30% and the cytotoxicity at 100 µM [3] was 5%.
For `O=C(Nc1cccc([N+](=O)[O-])c1)C1CCCN(C(=O)c2cc(C(F)(F)F)cc(C(F)(F)F)c2)C1` (centres undefined), the cytotoxicity at 100 µM [3] was 9%.
Work on `CS(=O)(=O)Nc1cccc(C(=O)N2CCCC(C(=O)Nc3ccc(Cl)cc3)C2)c1` (centres undefined) yielded a cytotoxicity at 100 µM [3] of 3%.
For `O=C(Nc1ccc(Cl)cc1)C1CCCN(C(=O)c2cccc(-c3ccco3)c2)C1` (centres undefined), the Activity [5] was “Non-toxic”, the Activity (Mus musculus [6]) was “Non-toxic” and the Activity (Mus musculus [7]) was “Toxic”. For the same compound, the IC50 (PC-3 [4]) was 4.2 µM, the solubility kinetic [1] was 3.09 µg/mL (≈ 7.56 µM) and the inhibition at 10 µM (PC-3 [2]) was 70%.
With `C=Cc1cccc(NC(=O)C2CCCN(C(=O)c3cc(C(F)(F)F)cc(C(F)(F)F)c3)C2)c1` (centres undefined) the cytotoxicity at 100 µM [3] was 1%.
In the case of `O=C(Nc1cccc(OCc2ccccn2)c1)C1CCCN(C(=O)c2cc(C(F)(F)F)cc(C(F)(F)F)c2)C1` (centres undefined), the cytotoxicity at 100 µM [3] is reported as 15%.
With `O=C(Nc1cccc(S(=O)(=O)N2CCCC2)c1)C1CCCN(C(=O)c2cc(C(F)(F)F)cc(C(F)(F)F)c2)C1` (centres undefined) the inhibition at 10 µM (PC-3 [2]) was < 30%.
In the case of `O=C(Nc1cccc(Oc2ccccc2)c1)C1CCCN(C(=O)c2cc(C(F)(F)F)cc(C(F)(F)F)c2)C1` (centres undefined), the solubility kinetic [1] is reported as 3.22 µg/mL (≈ 6 µM), the inhibition at 10 µM (PC-3 [2]) is reported as < 30% and the cytotoxicity at 100 µM [3] is reported as 1%.
